This is a sample that favours compounds with a hit; in the whole collection about 3% have one here.
HIF activator = HIF pathway transcriptional activation; U2OS HRE-luciferase reporter, luminescence; normalized: DMSO 0%, desferrioxamine 100%; 300,000 tested, 0.32% active; activation, % at 7.5 µM (by protocol);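 active means mean activation of at least 10% of the iron chelator positive control signal, with at least half of replicates also reaching 10%; inconclusive means mean and replicate majority disagree about reaching 10%; inactive means mean and most replicates under 10%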
NRP1-CendR mod = alters CendR peptide binding to human NRP-1 | O14786 | 360,000 tested, 0.85% active | FAM-RPARPAR peptide binding to NRP-1, fluorescence polarization | AID 602438 | inhibition, % at 25 µM;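 active means inhibition or corrected inhibition above about 18%, plus a signal ratio from 0.5 to 1.5, limit read from the data, passing the limit was not always enough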
Target sequence (O14786 whole entry, looked up): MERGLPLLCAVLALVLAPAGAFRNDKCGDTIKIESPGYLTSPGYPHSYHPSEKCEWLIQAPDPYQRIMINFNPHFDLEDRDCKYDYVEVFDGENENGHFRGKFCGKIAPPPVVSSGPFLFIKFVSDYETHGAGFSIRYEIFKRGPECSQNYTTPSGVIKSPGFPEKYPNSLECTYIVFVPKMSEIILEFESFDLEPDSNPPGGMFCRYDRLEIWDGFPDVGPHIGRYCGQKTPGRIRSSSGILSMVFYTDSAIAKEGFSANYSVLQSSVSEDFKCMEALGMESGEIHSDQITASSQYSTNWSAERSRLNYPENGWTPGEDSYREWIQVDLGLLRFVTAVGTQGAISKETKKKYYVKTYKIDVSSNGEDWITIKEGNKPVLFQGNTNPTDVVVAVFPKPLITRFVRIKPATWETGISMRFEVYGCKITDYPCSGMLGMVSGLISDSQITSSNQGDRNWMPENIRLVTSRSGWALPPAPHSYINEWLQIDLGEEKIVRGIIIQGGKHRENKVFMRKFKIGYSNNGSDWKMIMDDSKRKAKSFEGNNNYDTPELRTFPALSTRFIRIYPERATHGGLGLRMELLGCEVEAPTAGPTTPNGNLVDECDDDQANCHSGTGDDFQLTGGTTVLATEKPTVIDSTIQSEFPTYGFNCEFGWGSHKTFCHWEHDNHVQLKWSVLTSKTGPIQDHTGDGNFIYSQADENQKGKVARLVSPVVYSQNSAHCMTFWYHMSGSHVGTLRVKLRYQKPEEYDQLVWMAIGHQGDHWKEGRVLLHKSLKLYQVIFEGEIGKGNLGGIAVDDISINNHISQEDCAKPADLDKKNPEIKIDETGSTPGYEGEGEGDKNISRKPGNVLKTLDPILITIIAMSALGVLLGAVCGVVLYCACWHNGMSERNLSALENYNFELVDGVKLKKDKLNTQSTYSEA
Yeast superoxide = yeast age-related superoxide inhibition as caloric restriction mimetic; 330,000 tested, 0.18% active; S. cerevisiae aged cells, superoxide DHE fluorescence; stronger effect = lower value; AID 2690; superoxide response (% of plate mean), % at 10 µM;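 active means superoxide response under a set limit, about three screen SD below normal, cut at about 65% in these data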;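 further: yeast aged for seven days with compound at 30 °C before DHE staining; 100% = average MFI of all compound-treated wells on the plate with controls excluded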
V-ATPase pHluor = regulators of yeast V-ATPase proton transport. S. cerevisiae, pHLuorin cytosolic pH fluorescence. response, % at 10 µM. 350,000 tested, 0.37% active. AID 504577; in the data active means response mostly above about 7.3%, no sharp cut-off; inactive means mostly below about 5.4%; further: actives read high
AI-2 QS modul = Vibrio harveyi AI-2 quorum sensing modulation. Vibrio harveyi JMH597 AI-2 luminescence/OD600 ratio, 9 h; stronger effect = lower value; strain lacks LuxN and CqsS sensors; 0 = neutral-control median. activity change, % at 7.5 µM. 300,000 tested, 0.4% active. AID 2094; in the data active means activity change below about -75%, passing the limit was not always enough; inconclusive means no clear call, values can overlap the other calls;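 further: luminescence divided by OD600 gain over 9 h not by final OD600 alone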
T cruzi inh = blocks replication of Trypanosoma cruzi; 300,000 tested, 1.4% active; inhibition, % (concentration not given with the values); T. cruzi beta-gal in NIH3T3, luminescence, 90 h;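 active means mean inhibition across valid replicates above about 55%, limit read from the data; inconclusive means mean below that limit but half or more replicates reach it; inactive means mean below it, under half of replicates reach it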;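 further: signal also drops with host cell toxicity which is not excluded here; 0% = plate median of DMSO wells and 100% = zero luminescence signal; higher percent means less beta-gal luminescence so fewer parasites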
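assay system = mouse NIH/3T3 fibroblasts infected with β-gal-expressing T. cruzi Tulahuen C4 | input = 5,000 NIH/3T3 host cells per well | buffer or medium = DMEM plus 2% FBS | timing = 3 h host attachment, then at least 90 h co-culture | measured by = GalScreen luminescence, 60 min | evaluation = luminescence reflecting intracellular parasite burden, expressed as percent inhibition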
* = called active by the depositor; ? = inconclusive; . = no result shown.

SMILES | HIF activator | NRP1-CendR mod | Yeast superoxide | V-ATPase pHluor | AI-2 QS modul | T cruzi inh
COc1ccc(/C=C/C(=O)NCC(=O)N/N=C/c2cccnc2)cc1 | 0 | -6 | 99 | 1 | 10 | 4
CCOc1ccccc1N(CC(=O)OC)S(=O)(=O)c1ccccc1 | 0 | 1 | 128 | 0 | 7 | -12
O=[N+]([O-])c1ccc(/C=N/Nc2nc(N3CCCC3)nc(N3CCCC3)n2)o1 | -1 | -25 | 103 | 1 | 35 | 64*
CCn1c(C)c(/C=N/Nc2nc3ccccc3s2)c2ccccc21 | 2 | 6 | 79 | -1 | 40 | 69*
Cc1cc(NC(=O)CSc2nnc(C)c(=O)n2N)no1 | 0 | 4 | 86 | 4 | -13 | -1
CCOc1ccc(NC(=O)c2ccc(CSc3nnc(C)s3)cc2)cc1 | 1 | 0 | 101 | -1 | 6 | -6
CCC(C)c1ccc(S(=O)(=O)N2CCN(C(C)CC(=O)O)CC2)cc1 (stereo unspecified) | 0 | 10 | 106 | -2 | 20 | -4
Cc1ccc2oc(=O)c(/C=C(\O)c3cccs3)nc2c1 | 1 | 130 | 95 | 2 | 1 | -3
CCO[C@@H]1OC(C(=O)NCc2ccccc2)=C[C@H](C)[C@H]1CCCO | 0 | 26* | . | -1 | 18 | -18
O=C1N=C(N2C=CC(=C3C=CNC=C3)C=C2)/C(=C/N=NC(=O)c2ccccc2O)S1 | 0 | 41* | 144 | -6 | ? | 6
CN(C)c1ccc(-c2noc(C3CCN(S(=O)(=O)c4cccc(Cl)c4)CC3)n2)cc1 | . | 3 | 110 | 0 | 20 | .
Cc1ccc(C(=O)O/N=C/c2c(N3CCOCC3)n(C)c3ccccc23)cc1 | 0 | 10 | 89 | -13 | 0 | 56*
CCSc1nnc(-c2cnn(-c3ccccc3)c2-n2cccc2)n1C | 0 | 44* | 88 | 2 | 32 | -6
CN(C)CCNC(=O)c1ccc(Sc2ccc(Br)cc2)c([N+](=O)[O-])c1 | -1 | -3 | 110 | -3 | 7 | 77*
COCCNC(=O)C(=O)Nc1ccc(Br)cc1 | 1 | -14 | 85 | -3 | 22 | -1
Cc1ccc(N=Nc2ccc(O)c(/C=N\NC(=O)c3ccc(N)cc3)c2)cc1C | 11* | -7 | 71 | -2 | 3 | 10
COc1nccnc1NS(=O)(=O)c1ccc(NC(=S)NC(=O)c2cccnc2)cc1 | 0 | 8 | 91 | -1 | 39 | -9
COc1ccc(C(=O)Nc2nnc(-c3ccc(F)cc3)s2)c(OC)c1 | 0 | -8 | . | -1 | 1 | -32
CC(C)(C)OC(=O)[C@H](Cc1ccccc1)NC(=O)c1nc[nH]c1C(=O)N1CCN(C(=O)OC(C)(C)C)CC1 | 1 | 27* | 102 | 1 | 6 | 22
COc1ccc(N(C(=O)Cn2nnc3ccccc32)C(C(=O)NCc2ccco2)c2ccc(C)o2)cc1 (stereo unspecified) | -1 | 3 | 104 | -2 | 14 | 2
Nn1c(SCC(=O)NCCC2=CCCCC2)nnc1C1CCCCC1 | 0 | 4 | 93 | 3 | 15 | 4
COc1ccc(Nc2nc(N)nc(COc3ccc(OC)cc3)n2)cc1 | 3 | 0 | 97 | -4 | -14 | 2
CC(C)NC(=S)N/N=C/c1cccnc1 | 2 | 37* | 100 | 8 | 9 | -15
COc1ccc(C(=O)Nc2ccc(Cl)cc2C(=O)N2CCCC(C)C2)cc1 (stereo unspecified) | 0 | 24* | 107 | -1 | 13 | -3
CCOC(=O)CS(=O)(=O)c1nc(-c2ccccc2)cc(C(F)(F)F)n1 | 1 | -6 | 104 | 1 | 39 | -32
SMILES | HIF activator | NRP1-CendR mod | Yeast superoxide | V-ATPase pHluor | AI-2 QS modul | T cruzi inh
O=C(Nc1ccc(N2CCCCC2)cc1)c1cc([N+](=O)[O-])cc([N+](=O)[O-])c1 | 0 | 3 | 107 | 2 | 8 | 60*
Cc1c(C(=O)N2CCCC2)oc2c1-c1nn(CC(=O)NCCCOC(C)C)cc1CC2 | 0 | -5 | 100 | -1 | 32 | 3
Cc1ccc(S(=O)(=O)N2CCCCC2)cc1NC(=O)COC(=O)C1=COCCO1 | 0 | 2 | 86 | 3 | 23 | 16
Cc1nn(S(=O)(=O)c2ccc(Cl)cc2)c(C)c1Sc1ccc([N+](=O)[O-])cc1 | -41 | 2 | 66 | -4 | 37 | 62*
c1ccc(CNC2=NCCCCC2)cc1 | 0 | 13 | 95 | 2 | -1 | -14
CCN1CCN(c2ccc(S(=O)(=O)N3CCOCC3)cc2NC(=O)COc2ccc(F)cc2Cl)CC1 | -23 | -13 | 93 | 5 | 35 | 57*
COc1ccc(CNC(=O)C(=O)NCc2cccnc2)cc1 | -1 | 10 | 95 | -6 | 0 | -9
O=C(NC1CCCCC1)C(c1ccc(F)cc1)N(C(=O)Cc1ccsc1)c1ccc(F)cc1 (stereo unspecified) | . | -6 | 94 | -3 | -3 | 74*
Cc1cccc(NC(=O)/C=C/c2ccc([N+](=O)[O-])s2)c1 | 4 | -18 | 100 | 0 | 14 | 59*
O=C(NCc1cn(-c2ccccc2)nc1-c1ccccc1)c1cccc([N+](=O)[O-])c1 | 0 | 10 | 115 | -1 | 18 | ?
Cc1ccc2cc(C(=O)O)c(C)nc2c1 | 0 | -2 | 104 | 0 | 9 | -4
O=C(NC(=S)Nc1nc(-c2ccc(Br)cc2)cs1)c1ccco1 | 0 | 9 | 103 | 1 | 21 | 14
C=CCNc1nc(Nc2ccc([N+](=O)[O-])cc2)nc(OC)n1 | 0 | 4 | 101 | 4 | 17 | 3
Cc1cc(C)c2[nH]c(=O)c(CN(Cc3ccc4c(c3)OCO4)Cc3nnnn3C3CCCC3)cc2c1 | -1 | -5 | 96 | -1 | 15 | 71*
O=C(OCC(=O)N1CCOCC1)c1ccc(Cl)cc1[N+](=O)[O-] | 0 | 9 | 115 | -1 | -79* | -13
OCCCn1c(-c2ccccc2)nc(=S)c2c1CCCC2 | 1 | 8 | 82 | 1 | 35 | -9
CCOC(=O)c1ccc(NC(=O)CN2CCc3ccccc3C2)cc1 | 1 | 38* | 97 | 0 | -2 | 31
O=C(NCCCN1CCOCC1)c1ccc(Sc2ccc(F)cc2)c([N+](=O)[O-])c1 | 0 | 5 | 97 | -1 | 8 | 61*
O=C(Nc1cccc(C(F)(F)F)c1)C1Cc2c(-c3cccc(F)c3)ccnc2O1 (stereo unspecified) | . | 30* | . | . | . | .
COC(=O)c1ccc(NC(=O)COc2coc(CN3CCc4ccccc43)cc2=O)cc1 | 0 | -6 | 100 | -3 | 24 | -6
COc1cc2oc3ccc(C#Cc4ccccn4)cc3c(=O)c2cc1OC | 1 | -9 | 102 | -3 | 16 | 59*
O=C(NC(=S)NNC(=O)c1ccco1)c1ccc(Br)cc1 | 0 | 18 | 244 | -2 | -128* | -49
Cc1ccc(C)c(NC(=S)NC(NC(=O)/C=C/c2ccccc2)C(Cl)(Cl)Cl)c1 (stereo unspecified) | -2 | 3 | 91 | 1 | 20 | 18
